The target in assay [1] is T1, Angiotensin II receptor (AT-1) type-1 (Rattus norvegicus, UniProt P29089+P25095).
T1 sequence (P29089 whole entry): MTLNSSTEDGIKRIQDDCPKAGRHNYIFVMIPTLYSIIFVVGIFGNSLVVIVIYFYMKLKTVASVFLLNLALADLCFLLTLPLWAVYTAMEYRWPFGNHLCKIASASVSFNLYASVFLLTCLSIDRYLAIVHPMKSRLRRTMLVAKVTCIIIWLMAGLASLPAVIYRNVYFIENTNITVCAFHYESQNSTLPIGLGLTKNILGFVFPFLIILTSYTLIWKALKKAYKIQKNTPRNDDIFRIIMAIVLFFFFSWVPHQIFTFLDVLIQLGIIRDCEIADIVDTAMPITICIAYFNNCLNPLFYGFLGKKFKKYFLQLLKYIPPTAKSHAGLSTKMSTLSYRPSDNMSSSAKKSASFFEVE
T1 sequence (P25095 whole entry): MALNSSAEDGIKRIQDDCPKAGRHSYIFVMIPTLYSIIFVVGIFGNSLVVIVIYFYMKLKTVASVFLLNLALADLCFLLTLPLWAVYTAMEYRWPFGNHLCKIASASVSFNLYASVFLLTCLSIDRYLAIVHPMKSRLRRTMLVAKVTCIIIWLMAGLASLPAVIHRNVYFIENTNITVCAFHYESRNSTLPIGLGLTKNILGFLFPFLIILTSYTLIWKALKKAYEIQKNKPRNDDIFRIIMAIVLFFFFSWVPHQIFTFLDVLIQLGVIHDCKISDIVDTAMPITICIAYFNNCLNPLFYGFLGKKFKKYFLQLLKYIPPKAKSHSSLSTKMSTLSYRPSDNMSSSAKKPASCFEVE
The assay can be described thus: Concentration required to 50% inhibition in specific binding of [125- I]A-II to Angiotensin II receptor in rat uterine membrane. Format: cell membranes. Summed up:
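Rat uterine membranes were homogenized in ice-cold Dulbecco's PBS with 5 mM EDTA, spun at 1500g then 100000g, and resuspended in 2 mM EGTA/50 mM Tris-HCl pH 7.5. Nonspecific binding was defined with 10 µM AII. IC50 came from nonlinear least-squares fits, triplicate means.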

Assay [2] is filed under the species Oryctolagus cuniculus. Briefly: Contractile activity in rabbit aortic rings. Format: functional, Aorta. The essentials: (§1)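 Aortic rings were taken from male New Zealand white rabbits (2–2.5 kg) and tested at analogue concentrations up to 10 µM. pD2 was calculated from the analogue's concentration/response curve.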
The species named for assay [3] is Oryctolagus cuniculus. The assay can be described thus: Contractile activity in rabbit aortic rings relative to angiotensin II. Format: functional, Aorta. Summed up: (§2)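 Aortic rings were taken from male New Zealand white rabbits (2–2.5 kg) and tested at analogue concentrations up to 10 µM. Potency is relative to the AII concentration/response curve run at the same time on a paired ring from the same aorta.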

The species entered for assay [4] is Oryctolagus cuniculus. The assay can be described thus: No contractile activity was observed up to 10 uM concentration in rabbit aortic rings relative to angiotensin II; NA = no activity. Format: functional. The following applies: Aorta. The essentials: as §2
The species entered for assay [5] is Oryctolagus cuniculus. The assay can be described thus: No contractile activity was observed up to 10 uM concentration in rabbit aortic rings; NA = no activity. Format: functional. Particulars: Aorta. Summed up: as §1
Assay [6] addresses Type-1 angiotensin II receptor (Oryctolagus cuniculus) (UniProt P34976). The assay can be described thus: pA2 value for Angiotensin II receptor.

Calls of active or inactive are those of the source. No cut-off for these calls is given here. Positions of bridges follow the written chain, without caps; N, C: chain ends. Non-standard residues stand in square brackets, D forms with d. Residues, ends and D or L forms follow the SMILES beside them. Pen = CC(C)(S)[C@H](N)C(=O)O; hCys = N[C@@H](CCS)C(=O)O; Sar = CNCC(=O)O

Sequence of Type-1 angiotensin II receptor (Oryctolagus cuniculus) (P34976 whole entry, looked up): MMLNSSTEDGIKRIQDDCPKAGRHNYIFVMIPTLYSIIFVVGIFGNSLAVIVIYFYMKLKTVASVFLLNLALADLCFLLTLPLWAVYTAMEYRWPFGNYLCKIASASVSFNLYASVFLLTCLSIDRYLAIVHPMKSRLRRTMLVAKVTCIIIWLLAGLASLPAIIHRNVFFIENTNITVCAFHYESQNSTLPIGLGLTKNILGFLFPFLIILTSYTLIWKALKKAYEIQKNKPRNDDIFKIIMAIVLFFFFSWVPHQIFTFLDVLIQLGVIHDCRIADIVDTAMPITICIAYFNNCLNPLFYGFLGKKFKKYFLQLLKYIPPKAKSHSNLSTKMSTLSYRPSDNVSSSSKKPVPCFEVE

The compound `NC(N)=NCCC[C@H](NC(=O)[C@@H](N)CC(=O)O)C(=O)N[C@H]1CCSSC[C@@H](C(=O)N[C@@H](Cc2c[nH]cn2)C(=O)N2CCC[C@H]2C(=O)N[C@@H](Cc2ccccc2)C(=O)O)NC(=O)[C@H](Cc2ccc(O)cc2)NC1=O` (H-DR[hCys]YCHPF-OH; disulfide 3-5) returned an IC50 in assay [1] of 0.01 µM. The compound also displayed a pD2 in assay [2] of 5.91. The compound further yielded a Relative potency in assay [3] of 0.001.
With `CC(=O)NCSC[C@H](NC(=O)[C@H](CCCN=C(N)N)NC(=O)[C@@H](N)CC(=O)O)C(=O)N[C@@H](Cc1ccc(O)cc1)C(=O)N[C@@H](CSCNC(C)=O)C(=O)N[C@@H](Cc1c[nH]cn1)C(=O)N1CCC[C@H]1C(=O)N[C@@H](Cc1ccccc1)C(=O)O`, in assay [1], the IC50 turned out to be 10 µM. For the same compound, the pD2 in assay [2] is recorded as less than 5. In addition, in assay [3], the Relative potency is recorded as less than 0.0001.
For `NC(N)=NCCC[C@H](NC(=O)[C@@H](N)CC(=O)O)C(=O)N[C@H]1CSSC[C@@H](C(=O)N[C@@H](Cc2c[nH]cn2)C(=O)N2CCC[C@H]2C(=O)N[C@@H](Cc2ccccc2)C(=O)O)NC(=O)[C@H](Cc2ccc(O)cc2)NC1=O`, in that order: 0.043 µM, less than 5 and less than 0.0001.
For H-DRVYCHPF-OH, in that order: 0.02 µM, 7.21 and 0.031.
For `CC1(C)SSC(C)(C)[C@@H](C(=O)N[C@@H](Cc2c[nH]cn2)C(=O)N2CCC[C@H]2C(=O)N[C@@H](Cc2ccccc2)C(=O)O)NC(=O)[C@H](Cc2ccc(O)cc2)NC(=O)[C@H]1NC(=O)[C@H](CCCN=C(N)N)NC(=O)[C@@H](N)CC(=O)O` (H-DR[Pen]Y[Pen]HPF-OH; disulfide 3-5), the IC50 in assay [1] came out at 0.0026 µM. In assay [2], this compound yielded a pD2 of 5. In addition, in assay [3], the Relative potency turned out to be 0.0001.
For `NC(N)=NCCC[C@H](NC(=O)[C@@H](N)CC(=O)O)C(=O)N[C@H]1CSSCC[C@@H](C(=O)N[C@@H](Cc2c[nH]cn2)C(=O)N2CCC[C@H]2C(=O)N[C@@H](Cc2ccccc2)C(=O)O)NC(=O)[C@H](Cc2ccc(O)cc2)NC1=O` (H-DRCY[hCys]HPF-OH; disulfide 3-5), in that order: 0.013 µM, 6.98 and 0.012.
Take `NC(N)=NCCC[C@H](NC(=O)[C@@H](N)CC(=O)O)C(=O)N[C@H]1CSSC[C@H](C(=O)N[C@@H](Cc2c[nH]cn2)C(=O)N2CCC[C@H]2C(=O)N[C@@H](Cc2ccccc2)C(=O)O)NC(=O)[C@H](Cc2ccc(O)cc2)NC1=O`: the IC50 in assay [1] was 10 µM. The Relative potency entry in assay [4] was “inactive”. In addition, the pD2 result in assay [5] is “inactive”.
The compound `CC[C@H](C)[C@H](NC(=O)[C@@H]1CCCN1C(=O)[C@H](Cc1c[nH]cn1)NC(=O)[C@@H]1CCSSCC[C@H](NC(=O)[C@H](CCCN=C(N)N)NC(=O)CNC)C(=O)N[C@@H](Cc2ccc(O)cc2)C(=O)N1)C(=O)O` (H-[Sar]R[hCys]Y[hCys]HPI-OH; disulfide 3-5) displayed an IC50 in assay [1] of 0.0009 µM. In assay [4], the Relative potency result was “inactive”. In assay [5], the pD2 result was “inactive”. Also, in assay [6], the Kb was 0.000813 µM.
For `CC(=O)NCSC[C@H](NC(=O)[C@H](Cc1ccc(O)cc1)NC(=O)[C@@H](CSCNC(C)=O)NC(=O)[C@H](CCCN=C(N)N)NC(=O)[C@@H](N)CC(=O)O)C(=O)N[C@@H](Cc1c[nH]cn1)C(=O)N1CCC[C@H]1C(=O)N[C@@H](Cc1ccccc1)C(=O)O`, the concentration for half-maximal inhibition (IC50) in assay [1] is more than 10 µM. The Relative potency entry in assay [4] is “inactive”. The pD2 entry in assay [5] is “inactive”.
With `NC(N)=NCCC[C@H](NC(=O)[C@@H](N)CC(=O)O)C(=O)N[C@@H]1CSSC[C@@H](C(=O)N[C@@H](Cc2c[nH]cn2)C(=O)N2CCC[C@H]2C(=O)N[C@@H](Cc2ccccc2)C(=O)O)NC(=O)[C@H](Cc2ccc(O)cc2)NC1=O`, the Relative potency result in assay [4] was “inactive”. Also, the pD2 result in assay [5] is “inactive”.
In assay [1], `CC1(C)SSC[C@H](NC(=O)[C@H](CCCN=C(N)N)NC(=O)[C@@H](N)CC(=O)O)C(=O)N[C@@H](Cc2ccc(O)cc2)C(=O)N[C@@H]1C(=O)N[C@@H](Cc1c[nH]cn1)C(=O)N1CCC[C@H]1C(=O)N[C@@H](Cc1ccccc1)C(=O)O` (H-DRCY[Pen]HPF-OH; disulfide 3-5) registered a half-maximal inhibitory concentration (IC50) of 0.0013 µM. In addition, in assay [2], the pD2 is 5.8. Besides, the Relative potency in assay [3] was determined as 0.001.
Turning to `CC(=O)NCSC[C@H](NC(=O)[C@H](CCCN=C(N)N)NC(=O)[C@@H](N)CC(=O)O)C(=O)N[C@@H](Cc1ccc(O)cc1)C(=O)N[C@H](CSCNC(C)=O)C(=O)N[C@@H](Cc1c[nH]cn1)C(=O)N1CCC[C@H]1C(=O)N[C@@H](Cc1ccccc1)C(=O)O`, in assay [1], the half-maximal inhibitory concentration (IC50) amounted to 10 µM. In assay [4], the Relative potency entry is “inactive”. Moreover, the pD2 result in assay [5] is “inactive”.
Turning to H-DRCYIHPF-OH, in assay [1], the IC50 was 0.015 µM. Besides, the pD2 in assay [2] is recorded as 7.68. This compound also showed a Relative potency in assay [3] of 0.092.
`NC(N)=NCCC[C@H](NC(=O)[C@@H](N)CC(=O)O)C(=O)N[C@H]1CCSSCC[C@@H](C(=O)N[C@@H](Cc2c[nH]cn2)C(=O)N2CCC[C@H]2C(=O)N[C@@H](Cc2ccccc2)C(=O)O)NC(=O)[C@H](Cc2ccc(O)cc2)NC1=O` (H-DR[hCys]Y[hCys]HPF-OH; disulfide 3-5): the 50% inhibitory concentration (IC50) in assay [1] came out at 0.0021 µM. The compound also gave a pD2 in assay [2] of 8.48. Also, the Relative potency in assay [3] is 0.49.
For `CC1(C)SSC[C@@H](C(=O)N[C@@H](Cc2c[nH]cn2)C(=O)N2CCC[C@H]2C(=O)N[C@@H](Cc2ccccc2)C(=O)O)NC(=O)[C@H](Cc2ccc(O)cc2)NC(=O)[C@H]1NC(=O)[C@H](CCCN=C(N)N)NC(=O)[C@@H](N)CC(=O)O` (H-DR[Pen]YCHPF-OH; disulfide 3-5), in that order: 0.058 µM, 5 and 0.0001.
The compound `CC[C@H](C)[C@H](NC(=O)[C@H](Cc1ccc(O)cc1)NC(=O)[C@@H](NC(=O)[C@H](CCCNC(=N)N)NC(=O)[C@@H](N)CC(=O)O)C(C)C)C(=O)N[C@@H](Cc1cnc[nH]1)C(=O)N1CCC[C@H]1C(=O)N[C@@H](Cc1ccccc1)C(=O)O` [ANGIOTENSIN II] showed a pD2 in assay [2] of 8.81.

Broadly, the IC50 is the point on the concentration scale where inhibition reaches its midpoint.

These data come from ChEMBL document CHEMBL1124840 (J Med Chem, 1990).
